Laboratory results as given in ChEMBL document CHEMBL2040768, “Synthesis, antimicrobial and cytotoxic activities of sulfone linked bis heterocycles” (Eur J Med Chem, 2012).
Calls of active or inactive are those of the source. The calls are words filed in the database; no cut-off is given here.

Columns and labels:
Penicillium chrysogenum [1] = experiment: Antifungal activity against Penicillium chrysogenum at 50 ug/ml after 48 hrs by agar well diffusion method; assay type: functional; settings: for zone of inhibition at 50 µg/mL: read-out: DIZ
Summary of the method: (§1)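 Fungal agar well diffusion. Plates swabbed with fungal culture, 6 mm wells filled with DMSO solutions of compound (50 and 100 per well). Ketoconazole positive and DMSO negative controls. Plates incubated 28 °C for 48 h; zone of inhibition diameter (mm) read, average of duplicates.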

Staphylococcus aureus [2] = experiment: Antibacterial activity against Staphylococcus aureus at 50 ug/ml after 24 hrs by agar well diffusion method; assay type: functional; settings: for zone of inhibition at 50 µg/mL: read-out: DIZ
Summary of the method: (§2)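 Agar well diffusion. Nutrient plates swabbed with 24 h broth culture of the bacterium; 6 mm wells bored and loaded with DMSO solutions of compound (wells at 50 and 100 per well). Chloramphenicol positive control, DMSO negative control. Plates held 37 °C, 24 h; inhibition zone diameter (mm) measured, mean of duplicates.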

Bacillus subtilis [3] = experiment: Antibacterial activity against Bacillus subtilis at 50 ug/ml after 24 hrs by agar well diffusion method; assay type: functional; settings: for zone of inhibition at 50 µg/mL: read-out: DIZ; summary of the method: as §2
Aspergillus niger [4] = experiment: Antifungal activity against Aspergillus niger at 100 ug/ml after 48 hrs by agar well diffusion method; assay type: functional; settings: for zone of inhibition at 100 µg/mL: read-out: DIZ; summary of the method: as §1
A549 = experiment: Cytotoxicity against human A549 cells up to 0.2 mM after 72 hrs by MTT assay
Staphylococcus aureus [5] = experiment: Antibacterial activity against Staphylococcus aureus at 100 ug/ml after 24 hrs by agar well diffusion method; assay type: functional; settings: for zone of inhibition at 100 µg/mL: read-out: DIZ; summary of the method: as §2
Aspergillus niger [6] = experiment: Antifungal activity against Aspergillus niger at 50 ug/ml after 48 hrs by agar well diffusion method; assay type: functional; settings: for zone of inhibition at 50 µg/mL: read-out: DIZ; summary of the method: as §1
Bacillus subtilis [7] = experiment: Antibacterial activity against Bacillus subtilis at 100 ug/ml after 24 hrs by agar well diffusion method; assay type: functional; settings: for zone of inhibition at 100 µg/mL: read-out: DIZ; summary of the method: as §2
Pseudomonas aeruginosa [8] = experiment: Antibacterial activity against Pseudomonas aeruginosa at 50 ug/ml after 24 hrs by agar well diffusion method; assay type: functional; settings: for zone of inhibition at 50 µg/mL: read-out: DIZ; summary of the method: as §2
Klebsiella pneumoniae [9] = experiment: Antibacterial activity against Klebsiella pneumoniae at 50 ug/ml after 24 hrs by agar well diffusion method; assay type: functional; settings: for zone of inhibition at 50 µg/mL: read-out: DIZ; summary of the method: as §2
Pseudomonas aeruginosa [10] = experiment: Antibacterial activity against Pseudomonas aeruginosa at 100 ug/ml after 24 hrs by agar well diffusion method; assay type: functional; settings: for zone of inhibition at 100 µg/mL: read-out: DIZ; summary of the method: as §2
Klebsiella pneumoniae [11] = experiment: Antibacterial activity against Klebsiella pneumoniae at 100 ug/ml after 24 hrs by agar well diffusion method; assay type: functional; settings: for zone of inhibition at 100 µg/mL: read-out: DIZ; summary of the method: as §2
Penicillium chrysogenum [12] = experiment: Antifungal activity against Penicillium chrysogenum at 100 ug/ml after 48 hrs by agar well diffusion method; assay type: functional; settings: for zone of inhibition at 100 µg/mL: read-out: DIZ; summary of the method: as §1

SMILES	zone of inhibition at 50 µg/mL (Penicillium chrysogenum [1])	zone of inhibition at 50 µg/mL (Staphylococcus aureus [2])	zone of inhibition at 50 µg/mL (Bacillus subtilis [3])	zone of inhibition at 100 µg/mL (Aspergillus niger [4])	Activity (A549)	zone of inhibition at 100 µg/mL (Staphylococcus aureus [5])	zone of inhibition at 50 µg/mL (Aspergillus niger [6])	zone of inhibition at 100 µg/mL (Bacillus subtilis [7])	diameter of the inhibition zone (DIZ) (Penicillium chrysogenum [1])	diameter of the inhibition zone (DIZ) (Aspergillus niger [4])	diameter of the inhibition zone (DIZ) (Aspergillus niger [6])	diameter of the inhibition zone (DIZ) (Pseudomonas aeruginosa [8])	diameter of the inhibition zone (DIZ) (Klebsiella pneumoniae [9])	diameter of the inhibition zone (DIZ) (Pseudomonas aeruginosa [10])	diameter of the inhibition zone (DIZ) (Klebsiella pneumoniae [11])	diameter of the inhibition zone (DIZ) (Penicillium chrysogenum [12])	diameter of the inhibition zone (DIZ) (Staphylococcus aureus [2])	diameter of the inhibition zone (DIZ) (Bacillus subtilis [3])	diameter of the inhibition zone (DIZ) (Staphylococcus aureus [5])	diameter of the inhibition zone (DIZ) (Bacillus subtilis [7])	also measured
Cc1ccc(NS(=O)(=O)Cc2nnc(CS(=O)(=O)/C=C/S(=O)(=O)c3ccc(C)cc3)s2)cc1	20 mm	18 mm	21 mm	21 mm	inactive	20 mm	18 mm	23 mm	–	–	–	–	–	–	–	–	–	–	–	–	zone of inhibition at 50 µg/mL (Pseudomonas aeruginosa [8]): 14 mm; zone of inhibition at 50 µg/mL (Klebsiella pneumoniae [9]): 23 mm; zone of inhibition at 100 µg/mL (Pseudomonas aeruginosa [10]): 16 mm; zone of inhibition at 100 µg/mL (Klebsiella pneumoniae [11]): 25 mm; zone of inhibition at 100 µg/mL (Penicillium chrysogenum [12]): 23 mm
Cc1ccc(NS(=O)(=O)Cc2nnc(CS(=O)(=O)c3c[nH]cc3S(=O)(=O)c3ccc(C)cc3)n2N)cc1	18 mm	16 mm	19 mm	19 mm	inactive	18 mm	18 mm	21 mm	–	–	–	–	–	–	–	–	–	–	–	–	zone of inhibition at 50 µg/mL (Pseudomonas aeruginosa [8]): 13 mm; zone of inhibition at 50 µg/mL (Klebsiella pneumoniae [9]): 21 mm; zone of inhibition at 100 µg/mL (Pseudomonas aeruginosa [10]): 15 mm; zone of inhibition at 100 µg/mL (Klebsiella pneumoniae [11]): 23 mm; zone of inhibition at 100 µg/mL (Penicillium chrysogenum [12]): 21 mm
O=S(=O)(Cc1nnc(CS(=O)(=O)c2c[nH]cc2S(=O)(=O)c2ccccc2)o1)Nc1ccccc1	–	12 mm	13 mm	–	inactive	14 mm	–	15 mm	inactive	inactive	inactive	inactive	inactive	inactive	inactive	inactive	–	–	–	–	–
Cc1ccc(NS(=O)(=O)Cc2nnc(CS(=O)(=O)/C=C/S(=O)(=O)c3ccc(C)cc3)o2)cc1	–	–	–	–	inactive	–	–	–	inactive	inactive	inactive	inactive	inactive	inactive	inactive	inactive	inactive	inactive	inactive	inactive	–
Cc1ccc(NS(=O)(=O)Cc2nnc(CS(=O)(=O)c3c[nH]nc3S(=O)(=O)c3ccc(C)cc3)s2)cc1	11 mm	12 mm	10 mm	13 mm	inactive	14 mm	10 mm	13 mm	–	–	–	–	–	–	–	–	–	–	–	–	zone of inhibition at 50 µg/mL (Pseudomonas aeruginosa [8]): 8 mm; zone of inhibition at 50 µg/mL (Klebsiella pneumoniae [9]): 13 mm; zone of inhibition at 100 µg/mL (Pseudomonas aeruginosa [10]): 11 mm; zone of inhibition at 100 µg/mL (Klebsiella pneumoniae [11]): 15 mm; zone of inhibition at 100 µg/mL (Penicillium chrysogenum [12]): 13 mm
O=S(=O)(Cc1nnc(CS(=O)(=O)C2CNN=C2S(=O)(=O)c2ccccc2)o1)Nc1ccccc1 (stereo not drawn)	–	–	–	–	inactive	–	–	–	inactive	inactive	inactive	inactive	inactive	inactive	inactive	inactive	inactive	inactive	inactive	inactive	–
O=S(=O)(/C=C/S(=O)(=O)c1ccccc1)Cc1nnc(CS(=O)(=O)Nc2ccccc2)o1	–	10 mm	12 mm	–	inactive	13 mm	–	14 mm	inactive	inactive	inactive	inactive	inactive	inactive	inactive	inactive	–	–	–	–	–
Nn1c(CS(=O)(=O)Nc2ccccc2)nnc1CS(=O)(=O)c1c[nH]cc1S(=O)(=O)c1ccccc1	19 mm	17 mm	20 mm	20 mm	inactive	19 mm	18 mm	22 mm	–	–	–	–	–	–	–	–	–	–	–	–	zone of inhibition at 50 µg/mL (Pseudomonas aeruginosa [8]): 15 mm; zone of inhibition at 50 µg/mL (Klebsiella pneumoniae [9]): 22 mm; zone of inhibition at 100 µg/mL (Pseudomonas aeruginosa [10]): 16 mm; zone of inhibition at 100 µg/mL (Klebsiella pneumoniae [11]): 24 mm; zone of inhibition at 100 µg/mL (Penicillium chrysogenum [12]): 22 mm
Cc1ccc(NS(=O)(=O)Cc2nnc(CS(=O)(=O)c3c[nH]nc3S(=O)(=O)c3ccc(C)cc3)o2)cc1	–	–	–	–	inactive	–	–	–	inactive	inactive	inactive	inactive	inactive	inactive	inactive	inactive	inactive	inactive	inactive	inactive	–
Cc1ccc(NS(=O)(=O)Cc2nnc(CS(=O)(=O)C3CNN=C3S(=O)(=O)c3ccc(C)cc3)o2)cc1 (stereo not drawn)	–	–	–	–	inactive	–	–	–	inactive	inactive	inactive	inactive	inactive	inactive	inactive	inactive	inactive	inactive	inactive	inactive	–
Cc1ccc(NS(=O)(=O)Cc2nnc(CS(=O)(=O)c3c[nH]cc3S(=O)(=O)c3ccc(C)cc3)o2)cc1	–	–	–	–	inactive	–	–	–	inactive	inactive	inactive	inactive	inactive	inactive	inactive	inactive	inactive	inactive	inactive	inactive	–
